A short description of series [1]: Cytotoxicity against human MT4 cells after 5 days by MTT assay. In kind it is cell-based. Put shortly:
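Uninfected MT-4 cells exposed to various compound concentrations and allowed to proliferate 5 days. Viable cells quantified by tetrazolium-based colorimetric (MTT) method to give CC50.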

Series [2] deals with Human immunodeficiency virus 1. The series can be described thus: Antiviral activity against HIV1 NL4-3 infected in human MT4 cells assessed as inhibition of virus-induced cytopathic effect after 5 days. The class given is functional, organism-based. Particulars: Human immunodeficiency virus 1, NL4-3, MT4, 120 h. Put shortly: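 HIV-1 NL4-3 titered in MT-4 cells after acute infection. Infected cells were exposed to various concentrations of compound and grown 5 days. Protection from virus-induced cytopathic effect was read as viable cell number by tetrazolium (MTT) colorimetry, giving EC50.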

Series [3] has as its system Human immunodeficiency virus 1. Description: Ratio of HEPT EC50 to compound EC50 for HIV1 NL4-3. The class given is functional.
Series [4] is described as follows: Selectivity index, ratio of CC50 for human MT4 cells to EC50 for HIV1 NL4-3. The class given is toxicity, cell-based. Particulars: read-out: Ratio CC50/EC50. In short, it runs like this:
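SI taken as CC50 in uninfected MT-4 cells over EC50 against HIV-1 NL4-3. Both came from parallel 5-day MTT viability read-outs, in mock-infected and in infected cells exposed to various compound concentrations.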

≈ marks a conversion by molar mass, not a printed value. Some results are limits rather than exact numbers.

The compound `Cc1c(Sc2ccccc2)n(COCC[Si](C)(C)C)c(=O)[nH]c1=O` showed a CC50 at 120 h in series [1] of 9.9 µg/mL (≈ 27.2 µM). In series [2], the EC50 was above 27.3 µM.
`CCOCn1c(Sc2ccccc2)c(C)c(=O)[nH]c1=O`: in series [1], the CC50 at 120 h is above 25 µg/mL. Also, the EC50 in series [2] turned out to be 0.086 µM. Further, in series [3], the “Ratio EC50” value is reported as 38. In addition, the selectivity ratio in series [4] is above 1000.
`Cc1cn([C@H]2C[C@H](N=[N+]=[N-])[C@@H](CO)O2)c(=O)[nH]c1=O` [ZIDOVUDINE]: the CC50 at 120 h in series [1] was above 1 µg/mL. In series [2], the EC50 was determined as 0.004 µM. Moreover, in series [4], the selectivity ratio was above 1000.
In series [1], `Cc1ccc(C)c(Cn2c(Sc3cccc(N)c3)cc(=O)[nH]c2=O)c1` had a CC50 at 120 h above 25 µg/mL. In series [2], the EC50 is above 71 µM.
In the same order, the values of `Cc1ccc(C)c(Cn2c(Sc3c(Cl)cccc3Cl)c(C)c(=O)[nH]c2=O)c1` are above 25 µg/mL and above 59 µM.
Take `Cc1ccc(C)c(Cn2c(Sc3cccc(N)c3)c(C)c(=O)[nH]c2=O)c1`: the CC50 at 120 h in series [1] was above 25 µg/mL. Also, in series [2], the EC50 was 5.2 µM. In addition, in series [4], the selectivity ratio was above 13.
Take `Cc1c(Sc2c(Cl)cccc2Cl)n(COCC[Si](C)(C)C)c(=O)[nH]c1=O`: the CC50 at 120 h in series [1] came to 9.2 µg/mL (≈ 21.2 µM). In series [2], the EC50 was above 21.3 µM.
On to `Cc1ccc(C)c(Cn2c(Sc3cccc(Cl)c3)cc(=O)[nH]c2=O)c1`, for which the CC50 at 120 h in series [1] was above 25 µg/mL. Further, in series [2], the 50% effective concentration (EC50) is above 67 µM.
Take `O=C1Nc2ccc(Cl)cc2[C@@](C#CC2CC2)(C(F)(F)F)O1` [EFAVIRENZ]: in series [1], the CC50 at 120 h was above 1 µg/mL.
For the compound `Cc1c(Sc2ccccc2)n(COCCO)c(=O)[nH]c1=O` [HEPT], the CC50 at 120 h in series [1] is above 25 µg/mL. In addition, the EC50 in series [2] was 3.28 µM. Further, the selectivity ratio in series [4] was above 25.
In series [1], `CCOCn1c(Sc2ccccc2)cc(=O)[nH]c1=O` gave a CC50 at 120 h above 25 µg/mL. Further, the EC50 in series [2] is above 90 µM.
In turn, `CCOCn1c(Sc2cccc(Cl)c2)cc(=O)[nH]c1=O` came in with a CC50 at 120 h in series [1] above 25 µg/mL. For the same compound, the EC50 in series [2] was above 80 µM.
In series [1], `C[Si](C)(C)CCOCn1c(Sc2c(Cl)cccc2Cl)cc(=O)[nH]c1=O` returned a CC50 at 120 h of 10.6 µg/mL (≈ 25.3 µM). The EC50 in series [2] was above 25.2 µM.
As to `Cc1c(Sc2cccc(Cl)c2)n(COCCO)c(=O)[nH]c1=O`, the CC50 at 120 h in series [1] is above 25 µg/mL. For the same compound, the EC50 in series [2] stood at 1.2 µM. In addition, in series [4], the selectivity ratio is above 60.
In turn, `Cc1ccnc2c1NC(=O)c1cccnc1N2C1CC1` [NEVIRAPINE] returned a CC50 at 120 h in series [1] above 5 µg/mL.
In series [1], `Cc1ccc(C)c(Cn2c(Sc3ccccc3)c(C)c(=O)[nH]c2=O)c1` came in with a CC50 at 120 h above 25 µg/mL. In addition, in series [2], the EC50 amounted to 3.57 µM. Besides, in series [4], the selectivity ratio was above 20.
In the case of `C[Si](C)(C)CCOCn1c(Sc2cccc(N)c2)cc(=O)[nH]c1=O`, the CC50 at 120 h in series [1] is above 25 µg/mL. Moreover, the EC50 in series [2] was above 68 µM.
The corresponding values for `CCOCn1c(Sc2cccc(N)c2)cc(=O)[nH]c1=O` are above 25 µg/mL and above 85 µM.
For the compound `Cc1ccc(C)c(Cn2c(Sc3cccc(Cl)c3)c(C)c(=O)[nH]c2=O)c1`, in series [1], the CC50 at 120 h is 13.6 µg/mL (≈ 35.2 µM). The EC50 in series [2] stood at 0.868 µM. Besides, in series [4], the selectivity ratio was above 40.
The compound `C[Si](C)(C)CCOCn1c(Sc2cccc(Cl)c2)cc(=O)[nH]c1=O` returned a CC50 at 120 h in series [1] of 11.6 µg/mL (≈ 30.1 µM). Moreover, in series [2], the EC50 was above 30 µM.
The corresponding values for `CCOCn1c(Sc2cccc(Cl)c2)c(C)c(=S)[nH]c1=O` are 1.7 µg/mL (≈ 4.96 µM) and above 4.96 µM.
In the same order, the values of `Cc1c(Sc2cccc(Cl)c2)n(COCC[Si](C)(C)C)c(=O)[nH]c1=O` are 9.9 µg/mL (≈ 24.8 µM) and above 24.9 µM.
The corresponding values for `CCOCn1c(Sc2c(Cl)cccc2Cl)cc(=O)[nH]c1=O` are above 25 µg/mL and above 72 µM.
For `CCOCn1c(Sc2cccc(N)c2)c(C)c(=O)[nH]c1=O`, the CC50 at 120 h in series [1] is above 25 µg/mL. The EC50 in series [2] is 1.3 µM. Moreover, the selectivity ratio in series [4] was above 63.
In turn, `CCOCn1c(Sc2cccc(Cl)c2)c(C)c(=O)[nH]c1=O` returned a CC50 at 120 h in series [1] above 25 µg/mL. The EC50 in series [2] was 0.046 µM. Also, in series [3], the “Ratio EC50” value was determined as 67. Also, in series [4], the selectivity ratio was above 1670.
As for `Cc1ccc(C)c(Cn2c(Sc3ccccc3)cc(=O)[nH]c2=O)c1`, in series [1], the CC50 at 120 h was above 25 µg/mL. Moreover, in series [2], the EC50 was above 74 µM.
In the case of `Cc1c(Sc2cccc(N)c2)n(COCC[Si](C)(C)C)c(=O)[nH]c1=O`, the CC50 at 120 h in series [1] was above 25 µg/mL. For the same compound, in series [2], the EC50 was found to be 1.15 µM. Besides, the selectivity ratio in series [4] was above 57.
In the case of `Cc1ccc(C)c(Cn2c(Sc3c(Cl)cccc3Cl)cc(=O)[nH]c2=O)c1`, the CC50 at 120 h in series [1] is above 25 µg/mL. In series [2], the EC50 was above 61 µM.
Regarding `CCOCn1c(Sc2ccccc2)c(C)c(=S)[nH]c1=O`, half-maximal cytotoxicity in series [1] (CC50 at 120 h) was put at 2.38 µg/mL (≈ 7.72 µM). Further, in series [2], the EC50 stood at 1.9 µM. Further, the selectivity ratio in series [4] is above 4.
Compound `C[Si](C)(C)CCOCn1c(Sc2ccccc2)cc(=O)[nH]c1=O` had a CC50 at 120 h in series [1] above 25 µg/mL. In addition, the EC50 in series [2] was above 71 µM.
The compound `CCOCn1c(Sc2c(Cl)cccc2Cl)c(C)c(=O)[nH]c1=O` gave a CC50 at 120 h in series [1] above 25 µg/mL. In addition, in series [2], the EC50 came out at 4.7 µM. In addition, the selectivity ratio in series [4] was above 15.

The record behind these values is ChEMBL document CHEMBL2040755, “Diverse combinatorial design, synthesis and in vitro evaluation of new HEPT analogues as potential non-nucleoside HIV-1 reverse transcription inhibitors” (Eur J Med Chem, 2012).
